Results on six compounds are retold here after ChEMBL document CHEMBL2417369, “Synthesis and evaluation of heteroaryl substituted diazaspirocycles as scaffolds to probe the ATP-binding site of protein kinases” (Bioorg Med Chem, 2013).

SMILES strings stand for the structures.

For assay [1], the species on record is Homo sapiens. Nature of the assay: Inhibition of CAMK2 (unknown origin) at 30 uM by microfluidic mobility shift assay relative to control. In outline:
(§1)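 Single-point screen at 30 µM test compound across a 24-kinase panel in a microfluidic assay format. ATP was set near each enzyme's Km,[ATP]. […] The pan-AGC inhibitor H-89 served as an internal control on every assay plate.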

Assay [2] has as its target RAF proto-oncogene serine/threonine-protein kinase (Homo sapiens) (UniProt P04049). The experiment in a line: Inhibition of c-RAF (unknown origin) at 30 uM by microfluidic mobility shift assay relative to control. In outline:
(§2)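 Single-point screen against a 24-kinase panel in a commercial microfluidic assay format. Compounds were tested at 30 µM, with ATP at approximately the Km,[ATP] of each enzyme. H-89 was included on each assay plate as an internal control.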

Assay [3] deals with Mitogen-activated protein kinase 3 (Homo sapiens, UniProt P27361). Nature of the assay: Inhibition of MAPK3 (unknown origin) at 30 uM by microfluidic mobility shift assay relative to control. An outline of the steps: as §1
The target of assay [4] is Protein kinase C theta type (Homo sapiens) (UniProt Q04759). Nature of the assay: Inhibition of PKCtheta (unknown origin) at 30 uM by microfluidic mobility shift assay relative to control. In outline: as §2
The target in assay [5] is Serine/threonine-protein kinase MARK1 (Homo sapiens) (UniProt Q9P0L2). The experiment in a line: Inhibition of MARK1 (unknown origin) at 30 uM by microfluidic mobility shift assay relative to control. An outline of the steps: as §1
The species named for assay [6] is Homo sapiens. The experiment in a line: Inhibition of PKGbeta (unknown origin) at 30 uM by microfluidic mobility shift assay relative to control. An outline of the steps: as §2
The target in assay [7] is Aurora kinase B (Homo sapiens) (UniProt Q96GD4). Nature of the assay: Inhibition of AURB (unknown origin) at 30 uM by microfluidic mobility shift assay relative to control. An outline of the steps:
as §1

Assay [8] addresses T1, Serine/threonine-protein kinase Sgk2 (Homo sapiens) (UniProt Q9HBY8).
T1 sequence (whole entry): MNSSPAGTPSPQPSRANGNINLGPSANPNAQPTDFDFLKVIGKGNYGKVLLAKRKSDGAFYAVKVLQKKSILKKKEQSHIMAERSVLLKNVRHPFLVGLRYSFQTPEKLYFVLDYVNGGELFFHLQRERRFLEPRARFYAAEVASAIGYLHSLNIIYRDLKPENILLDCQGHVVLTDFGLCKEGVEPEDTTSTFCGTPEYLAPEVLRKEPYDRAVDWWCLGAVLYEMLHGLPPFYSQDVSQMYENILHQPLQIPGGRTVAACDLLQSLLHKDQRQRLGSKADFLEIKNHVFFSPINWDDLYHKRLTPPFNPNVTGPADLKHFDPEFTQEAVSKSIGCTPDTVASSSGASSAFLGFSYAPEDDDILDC
Nature of the assay: Inhibition of SGK2 (unknown origin) at 30 uM by microfluidic mobility shift assay relative to control. An outline of the steps:
as §2

Assay [9] is filed under the species Homo sapiens. The experiment in a line: Inhibition of DCAMK (unknown origin) at 30 uM by microfluidic mobility shift assay relative to control. An outline of the steps: as §1
The target in assay [10] is T2, Serine/threonine-protein kinase D1 (Homo sapiens) (UniProt Q15139).
T2 sequence (whole entry): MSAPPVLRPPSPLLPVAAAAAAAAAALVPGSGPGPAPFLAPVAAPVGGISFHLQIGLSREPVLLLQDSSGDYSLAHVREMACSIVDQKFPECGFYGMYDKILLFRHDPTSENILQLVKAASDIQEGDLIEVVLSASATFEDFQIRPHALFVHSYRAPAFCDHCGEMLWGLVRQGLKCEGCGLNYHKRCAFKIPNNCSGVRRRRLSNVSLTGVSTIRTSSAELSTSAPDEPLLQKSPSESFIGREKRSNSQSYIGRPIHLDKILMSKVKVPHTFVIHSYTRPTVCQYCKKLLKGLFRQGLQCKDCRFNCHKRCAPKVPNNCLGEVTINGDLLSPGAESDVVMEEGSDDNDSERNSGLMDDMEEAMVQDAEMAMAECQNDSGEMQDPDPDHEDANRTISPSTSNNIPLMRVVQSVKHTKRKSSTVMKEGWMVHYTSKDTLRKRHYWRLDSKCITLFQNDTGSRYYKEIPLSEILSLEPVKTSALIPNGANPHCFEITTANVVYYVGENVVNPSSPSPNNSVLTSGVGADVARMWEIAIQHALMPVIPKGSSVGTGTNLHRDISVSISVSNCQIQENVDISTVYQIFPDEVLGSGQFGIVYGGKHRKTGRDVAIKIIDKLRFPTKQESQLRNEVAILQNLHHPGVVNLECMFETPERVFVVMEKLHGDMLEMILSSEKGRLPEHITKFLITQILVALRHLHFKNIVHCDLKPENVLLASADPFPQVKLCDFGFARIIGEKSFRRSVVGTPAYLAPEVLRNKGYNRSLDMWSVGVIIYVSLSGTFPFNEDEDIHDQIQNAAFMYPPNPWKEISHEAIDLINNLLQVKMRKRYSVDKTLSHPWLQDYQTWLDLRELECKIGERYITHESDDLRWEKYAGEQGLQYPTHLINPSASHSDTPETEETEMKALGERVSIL
The experiment in a line: Inhibition of PKD1 (unknown origin) at 30 uM by microfluidic mobility shift assay relative to control. In outline: as §2

The target of another assay is T3, Aurora kinase A (Homo sapiens, UniProt O14965).
T3 sequence (O14965 whole entry): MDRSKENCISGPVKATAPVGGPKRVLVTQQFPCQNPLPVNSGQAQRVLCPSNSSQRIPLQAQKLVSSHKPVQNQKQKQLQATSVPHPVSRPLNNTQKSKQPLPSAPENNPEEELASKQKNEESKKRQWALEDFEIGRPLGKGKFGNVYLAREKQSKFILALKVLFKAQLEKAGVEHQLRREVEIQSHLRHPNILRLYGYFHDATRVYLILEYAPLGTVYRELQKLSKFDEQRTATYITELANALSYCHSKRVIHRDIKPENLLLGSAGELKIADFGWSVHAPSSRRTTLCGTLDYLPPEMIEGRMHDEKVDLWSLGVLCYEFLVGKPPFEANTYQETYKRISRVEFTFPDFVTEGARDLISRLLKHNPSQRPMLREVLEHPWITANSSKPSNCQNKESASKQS
Nature of the assay: Inhibition of AURA (unknown origin) by microfluidic mobility shift assay.

Sequence of Aurora kinase B (Homo sapiens) (Q96GD4 whole entry): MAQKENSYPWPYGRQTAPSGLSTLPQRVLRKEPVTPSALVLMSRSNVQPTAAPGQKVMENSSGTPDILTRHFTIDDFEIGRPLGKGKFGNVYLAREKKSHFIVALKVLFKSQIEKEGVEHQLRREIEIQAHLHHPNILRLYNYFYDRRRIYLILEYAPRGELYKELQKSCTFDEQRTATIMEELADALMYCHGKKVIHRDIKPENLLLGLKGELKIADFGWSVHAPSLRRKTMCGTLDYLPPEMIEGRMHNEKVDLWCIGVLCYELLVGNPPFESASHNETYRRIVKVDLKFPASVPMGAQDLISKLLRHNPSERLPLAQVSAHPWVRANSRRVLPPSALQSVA
Sequence of Serine/threonine-protein kinase MARK1 (Homo sapiens) (Q9P0L2 whole entry, looked up): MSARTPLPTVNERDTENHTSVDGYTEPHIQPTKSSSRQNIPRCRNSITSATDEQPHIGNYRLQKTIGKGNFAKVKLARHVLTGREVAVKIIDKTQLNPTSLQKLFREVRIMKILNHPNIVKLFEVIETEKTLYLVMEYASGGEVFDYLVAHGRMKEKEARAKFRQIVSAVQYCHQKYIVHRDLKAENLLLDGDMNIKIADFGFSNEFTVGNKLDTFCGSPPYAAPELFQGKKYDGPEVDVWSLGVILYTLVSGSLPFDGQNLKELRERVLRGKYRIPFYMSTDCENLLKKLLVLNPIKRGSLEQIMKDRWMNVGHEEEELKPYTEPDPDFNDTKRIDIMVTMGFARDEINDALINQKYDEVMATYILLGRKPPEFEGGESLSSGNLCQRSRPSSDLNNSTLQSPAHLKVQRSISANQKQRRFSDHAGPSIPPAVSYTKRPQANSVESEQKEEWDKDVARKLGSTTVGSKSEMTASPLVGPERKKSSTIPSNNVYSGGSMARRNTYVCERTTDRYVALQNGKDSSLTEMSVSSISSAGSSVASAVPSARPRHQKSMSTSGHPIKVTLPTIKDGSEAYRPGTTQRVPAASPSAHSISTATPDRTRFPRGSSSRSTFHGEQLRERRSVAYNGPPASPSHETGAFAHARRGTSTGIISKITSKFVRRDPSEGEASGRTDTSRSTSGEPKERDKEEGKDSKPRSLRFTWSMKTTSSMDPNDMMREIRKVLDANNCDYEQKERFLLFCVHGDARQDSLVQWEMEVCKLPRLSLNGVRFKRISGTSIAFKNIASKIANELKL
Sequence of Protein kinase C theta type (Homo sapiens) (Q04759 whole entry, looked up): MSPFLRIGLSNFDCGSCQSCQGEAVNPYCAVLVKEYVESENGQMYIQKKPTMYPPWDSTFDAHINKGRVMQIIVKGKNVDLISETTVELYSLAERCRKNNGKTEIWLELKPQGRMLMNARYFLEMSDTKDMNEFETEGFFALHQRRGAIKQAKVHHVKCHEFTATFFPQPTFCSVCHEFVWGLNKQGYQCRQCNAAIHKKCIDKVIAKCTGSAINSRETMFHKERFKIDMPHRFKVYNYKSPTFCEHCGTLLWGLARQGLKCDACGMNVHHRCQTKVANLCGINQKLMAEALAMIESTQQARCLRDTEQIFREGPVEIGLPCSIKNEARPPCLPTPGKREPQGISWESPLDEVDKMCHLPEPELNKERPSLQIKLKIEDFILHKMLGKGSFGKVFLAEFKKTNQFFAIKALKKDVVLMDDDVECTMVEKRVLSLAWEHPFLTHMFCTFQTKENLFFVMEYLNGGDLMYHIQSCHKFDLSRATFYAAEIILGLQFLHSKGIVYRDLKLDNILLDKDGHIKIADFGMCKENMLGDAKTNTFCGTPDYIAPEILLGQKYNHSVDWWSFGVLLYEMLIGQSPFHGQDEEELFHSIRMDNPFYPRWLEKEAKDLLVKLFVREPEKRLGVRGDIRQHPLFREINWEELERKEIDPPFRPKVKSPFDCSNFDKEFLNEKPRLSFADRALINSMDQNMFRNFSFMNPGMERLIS
Sequence of RAF proto-oncogene serine/threonine-protein kinase (Homo sapiens) (P04049 whole entry): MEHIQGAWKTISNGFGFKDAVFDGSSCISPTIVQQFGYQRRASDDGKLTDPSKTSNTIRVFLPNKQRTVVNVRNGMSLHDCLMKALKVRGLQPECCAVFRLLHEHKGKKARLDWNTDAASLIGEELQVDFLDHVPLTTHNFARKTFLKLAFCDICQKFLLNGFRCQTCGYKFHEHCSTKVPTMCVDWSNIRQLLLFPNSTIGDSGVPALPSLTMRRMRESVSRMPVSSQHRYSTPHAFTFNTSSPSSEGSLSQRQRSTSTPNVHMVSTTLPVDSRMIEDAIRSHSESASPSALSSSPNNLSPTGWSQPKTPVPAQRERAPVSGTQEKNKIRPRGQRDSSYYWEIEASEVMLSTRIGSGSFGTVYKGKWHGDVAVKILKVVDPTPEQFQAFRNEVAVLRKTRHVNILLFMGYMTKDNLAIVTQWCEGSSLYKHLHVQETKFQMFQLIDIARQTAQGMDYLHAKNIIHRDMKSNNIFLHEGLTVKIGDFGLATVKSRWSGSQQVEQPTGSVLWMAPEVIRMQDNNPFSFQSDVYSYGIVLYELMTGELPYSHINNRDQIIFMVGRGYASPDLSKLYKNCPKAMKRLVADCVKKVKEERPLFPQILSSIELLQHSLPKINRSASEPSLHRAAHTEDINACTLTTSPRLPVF
Sequence of Mitogen-activated protein kinase 3 (P27361 whole entry): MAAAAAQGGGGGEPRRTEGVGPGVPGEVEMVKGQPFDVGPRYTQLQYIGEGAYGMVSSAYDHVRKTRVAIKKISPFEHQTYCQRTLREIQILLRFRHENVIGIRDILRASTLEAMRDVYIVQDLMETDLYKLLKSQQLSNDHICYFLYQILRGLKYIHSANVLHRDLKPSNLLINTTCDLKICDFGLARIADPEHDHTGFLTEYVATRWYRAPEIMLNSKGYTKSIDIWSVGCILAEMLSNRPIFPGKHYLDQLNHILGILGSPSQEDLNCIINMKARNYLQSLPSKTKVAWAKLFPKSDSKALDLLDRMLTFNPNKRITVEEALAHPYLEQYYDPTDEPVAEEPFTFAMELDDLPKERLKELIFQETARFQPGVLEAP

Broadly, the inhibition is the percentage by which the read-out fell short of the control. As to `c1ccc(C2CCNC3(CCN(c4ncnc5[nH]cnc45)CC3)C2)cc1` (racemic), the inhibition in the assay filed under Homo sapiens [1] was 13%; in assay [2], 13%; in assay [3] it was 13%; in assay [4] it was 77%; in assay [5], 89%; in the assay filed under Homo sapiens [6] it was 99%. Moreover, the inhibition is 64% in assay [7], 47% in [8], 17% in the assay listed under Homo sapiens [9] and 44% in [10].

Broadly, the IC50 is the concentration at which inhibition is half-maximal. Take `c1nc(N2CCC3(CCCNC3)CC2)c2nc[nH]c2n1`: at Aurora kinase A, the IC50 was 9.8 µM.

As for `O=C(O)C1CCC2(CCN(c3ncnc4[nH]cnc34)CC2)NC1` (racemic), the IC50 at Aurora kinase A came to 6.1 µM.

In the case of `c1ccc(CC2CCC3(CCN(c4ncnc5[nH]cnc45)CC3)NC2)cc1` (racemic), the inhibition in the assay listed under Homo sapiens [1] amounted to 9%; in assay [2] it was 11%; in [3] it was 7%; in assay [4], 17%; in assay [5] it was 0%; in the assay listed under Homo sapiens [6] it was 86%. In addition, the inhibition came out at 73% in [7], 17% in assay [8], 13% in the assay listed under Homo sapiens [9] and 12% in assay [10].

As for `c1nc(N2CCC3(CCCCN3)CC2)c2nc[nH]c2n1`, at Aurora kinase A, the IC50 was determined as 7.8 µM.

As for `c1ccc(CC2CCNC3(CCN(c4ncnc5[nH]cnc45)CC3)C2)cc1` (racemic), the inhibition came to 17% in the assay filed under Homo sapiens [1]; 15% in assay [2]; 9% in assay [3]; 75% in assay [4]; 99% in assay [5]; 98% in the assay listed under Homo sapiens [6]. Moreover, the inhibition in assay [7] is 66%; in [8], 59%; in the assay listed under Homo sapiens [9], 20%; in assay [10], 72%.
